Active and inactive are the calls of the source. No cut-off for these calls is given here.
Assays:
Rattus norvegicus [1] = species: Rattus norvegicus; experiment: Inhibition of soluble guanylyl cyclase in rat aortic smooth muscle cells assessed as inhibition of SNP-stimulated cGMP formation by immunoassay
Outline: (§1)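 Rat aortic smooth muscle cells were grown in high-glucose DMEM with 10% foetal calf serum plus penicillin/streptomycin, and passages 3–4 were used at confluence. Cells were pretreated with IBMX (1 mM, 5 min) to block phosphodiesterase, then exposed to compound for 20 min with IBMX still present. They were then stimulated with SNP for 15 min, and cGMP was measured by enzyme immunoassay.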

Rattus norvegicus [2] = species: Rattus norvegicus; experiment: Inhibition of soluble guanylyl cyclase in rat aortic smooth muscle cells assessed as inhibition of SNP-stimulated cGMP formation at 0.1 uM by immunoassay; outline: as §1
Rattus norvegicus [3] = species: Rattus norvegicus; experiment: Inhibition of soluble guanylyl cyclase in rat aortic smooth muscle cells assessed as inhibition of SNP-stimulated cGMP formation at 10 uM by immunoassay; outline: as §1

Row | Compound | inhibition (Rattus norvegicus [1]) | inhibition (Rattus norvegicus [2]) | inhibition (Rattus norvegicus [3])
1 | O=c1c2ccccc2nc2n1-c1ccccc1OC2 | inactive | – | –
2 | O=c1onc2n1-c1ncccc1OC2 | – | Active | Active
3 | O=c1c2ccccc2nc2n1-c1cc(Br)ccc1OC2 | inactive | – | –
4 | O=c1c2ccc(Cl)cc2nc2n1-c1ccccc1OC2 | – | Active | Active
5 | O=c1onc2n1-c1cc(-c3cccc(C(F)(F)F)c3)ccc1OC2 | – | Active | Active

Now from value to compound:

Row | inhibition (Rattus norvegicus [1]) | inhibition (Rattus norvegicus [2]) | inhibition (Rattus norvegicus [3]) | Compound
6 | inactive | – | – | O=c1[nH]nc2n1-c1cc(Br)ccc1OC2
7 | – | Active | Active | COc1ccc(-c2ccc3c(c2)-n2c(noc2=O)CO3)cc1
8 | inactive | – | – | O=C1c2ccccc2-n2c(noc2=O)[C@@H]2CCCN12
9 | Dose-dependent effect | 85% | Active | O=c1onc2cnc3ccccc3n12

Reference: ChEMBL document CHEMBL1159051, “Synthesis and biological evaluation of oxadiazole derivatives as inhibitors of soluble guanylyl cyclase” (Bioorg Med Chem, 2010)
